Residue numbers refer to the chain shown, from its start.
Key:
Conditions in all cases: stereoisomer not certain
[1] = molecular target: T1, OR56B4 (Homo sapiens) (UniProt Q8NH76)
T1 sequence (whole entry): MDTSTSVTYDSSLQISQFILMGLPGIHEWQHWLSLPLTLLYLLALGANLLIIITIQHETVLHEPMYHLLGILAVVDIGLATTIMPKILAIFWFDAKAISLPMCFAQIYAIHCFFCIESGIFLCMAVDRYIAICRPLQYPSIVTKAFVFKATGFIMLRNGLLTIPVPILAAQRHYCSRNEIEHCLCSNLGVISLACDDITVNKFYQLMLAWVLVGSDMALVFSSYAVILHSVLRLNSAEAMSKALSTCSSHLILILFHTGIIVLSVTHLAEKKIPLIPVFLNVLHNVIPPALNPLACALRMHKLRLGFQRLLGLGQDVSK
Procedure, shortened: (§1)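 Assay methods differ from source to source, frequently being transient luciferase assays in mammalian cell lines. For each receptor–molecule pair, the label responsive (active) applies when the original authors judged the measured signal statistically different from baseline, and non-responsive (inactive) applies otherwise.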

[2] = molecular target: T2, OR5A1 (Homo sapiens) (UniProt Q8NGJ0)
T2 sequence (whole entry): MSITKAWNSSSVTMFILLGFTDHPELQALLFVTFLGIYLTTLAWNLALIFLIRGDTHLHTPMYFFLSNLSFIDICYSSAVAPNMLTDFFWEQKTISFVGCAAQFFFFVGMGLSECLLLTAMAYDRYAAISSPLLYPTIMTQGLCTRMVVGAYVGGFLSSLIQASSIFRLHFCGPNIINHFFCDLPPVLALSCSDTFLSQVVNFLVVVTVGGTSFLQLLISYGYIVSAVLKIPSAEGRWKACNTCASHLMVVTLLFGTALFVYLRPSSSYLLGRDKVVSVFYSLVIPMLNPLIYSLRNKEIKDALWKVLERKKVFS
Procedure, shortened: as §1

[3] = molecular target: T3, OR5A2 (Homo sapiens) (UniProt Q8NGI9)
T3 sequence (whole entry): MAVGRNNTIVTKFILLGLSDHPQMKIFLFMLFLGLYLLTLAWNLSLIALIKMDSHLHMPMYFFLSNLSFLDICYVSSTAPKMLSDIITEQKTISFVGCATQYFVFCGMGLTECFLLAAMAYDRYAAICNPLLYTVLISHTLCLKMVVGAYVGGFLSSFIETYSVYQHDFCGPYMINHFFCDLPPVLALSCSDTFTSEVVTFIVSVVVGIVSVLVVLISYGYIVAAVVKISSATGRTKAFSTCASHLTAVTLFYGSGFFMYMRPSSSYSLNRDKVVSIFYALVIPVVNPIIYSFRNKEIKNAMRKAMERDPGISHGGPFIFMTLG
Procedure, shortened: as §1

[4] = molecular target: T4, OR5AC2 (Homo sapiens) (UniProt Q9NZP5)
T4 sequence (whole entry): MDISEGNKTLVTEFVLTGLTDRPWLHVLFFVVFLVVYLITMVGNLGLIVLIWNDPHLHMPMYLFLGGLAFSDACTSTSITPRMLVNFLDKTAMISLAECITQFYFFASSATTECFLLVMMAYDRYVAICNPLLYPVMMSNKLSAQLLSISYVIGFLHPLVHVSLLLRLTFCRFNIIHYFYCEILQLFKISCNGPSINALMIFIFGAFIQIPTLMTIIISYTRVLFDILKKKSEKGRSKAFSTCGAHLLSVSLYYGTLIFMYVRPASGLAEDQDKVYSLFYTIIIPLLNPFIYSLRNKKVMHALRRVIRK
Procedure, shortened: as §1

[5] = molecular target: T5, OR5AK2 (Homo sapiens) (UniProt Q8NH90)
T5 sequence (whole entry): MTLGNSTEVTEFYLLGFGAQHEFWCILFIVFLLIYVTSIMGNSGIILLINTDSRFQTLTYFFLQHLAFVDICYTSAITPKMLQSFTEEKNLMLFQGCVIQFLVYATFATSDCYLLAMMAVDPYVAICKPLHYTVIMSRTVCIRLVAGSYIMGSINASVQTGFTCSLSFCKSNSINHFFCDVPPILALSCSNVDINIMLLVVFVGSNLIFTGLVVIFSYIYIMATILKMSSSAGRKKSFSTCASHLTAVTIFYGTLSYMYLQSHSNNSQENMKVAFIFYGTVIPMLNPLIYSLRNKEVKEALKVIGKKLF
Procedure, shortened: as §1

[6] = molecular target: T6, OR5AN1 (Homo sapiens) (UniProt Q8NGI8)
T6 sequence (whole entry): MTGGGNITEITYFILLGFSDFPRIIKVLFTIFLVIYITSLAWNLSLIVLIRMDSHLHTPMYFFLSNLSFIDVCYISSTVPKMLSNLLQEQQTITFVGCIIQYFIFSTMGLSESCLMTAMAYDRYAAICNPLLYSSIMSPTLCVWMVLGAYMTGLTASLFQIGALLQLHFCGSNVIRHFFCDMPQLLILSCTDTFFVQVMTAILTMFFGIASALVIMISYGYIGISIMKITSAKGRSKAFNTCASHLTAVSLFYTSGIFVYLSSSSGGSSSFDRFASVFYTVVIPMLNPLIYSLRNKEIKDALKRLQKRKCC
Procedure, shortened: as §1

[7] = molecular target: T7, OR5AP2 (Homo sapiens) (UniProt Q8NGF4)
T7 sequence (whole entry): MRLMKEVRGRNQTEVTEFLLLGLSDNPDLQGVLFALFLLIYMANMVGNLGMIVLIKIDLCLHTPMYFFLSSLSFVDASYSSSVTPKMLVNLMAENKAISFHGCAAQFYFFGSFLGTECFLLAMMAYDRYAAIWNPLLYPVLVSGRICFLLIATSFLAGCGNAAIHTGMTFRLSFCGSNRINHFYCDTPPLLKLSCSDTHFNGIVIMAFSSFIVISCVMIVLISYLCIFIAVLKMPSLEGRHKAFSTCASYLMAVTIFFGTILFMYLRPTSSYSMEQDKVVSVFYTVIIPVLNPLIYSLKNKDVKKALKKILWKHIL
Procedure, shortened: as §1

[8] = molecular target: T8, OR5AR1 (Homo sapiens) (UniProt Q8NGP9)
T8 sequence (whole entry): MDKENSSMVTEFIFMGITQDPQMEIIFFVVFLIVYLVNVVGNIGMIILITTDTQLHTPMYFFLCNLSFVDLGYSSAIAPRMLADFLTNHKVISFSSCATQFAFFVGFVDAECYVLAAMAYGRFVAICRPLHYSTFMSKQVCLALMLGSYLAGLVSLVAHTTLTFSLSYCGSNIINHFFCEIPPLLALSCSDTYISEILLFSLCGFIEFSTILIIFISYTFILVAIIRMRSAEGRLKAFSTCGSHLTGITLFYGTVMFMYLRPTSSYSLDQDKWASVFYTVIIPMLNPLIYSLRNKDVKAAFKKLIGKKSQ
Procedure, shortened: as §1

[9] = molecular target: T9, OR5AS1 (Homo sapiens) (UniProt Q8N127)
T9 sequence (whole entry): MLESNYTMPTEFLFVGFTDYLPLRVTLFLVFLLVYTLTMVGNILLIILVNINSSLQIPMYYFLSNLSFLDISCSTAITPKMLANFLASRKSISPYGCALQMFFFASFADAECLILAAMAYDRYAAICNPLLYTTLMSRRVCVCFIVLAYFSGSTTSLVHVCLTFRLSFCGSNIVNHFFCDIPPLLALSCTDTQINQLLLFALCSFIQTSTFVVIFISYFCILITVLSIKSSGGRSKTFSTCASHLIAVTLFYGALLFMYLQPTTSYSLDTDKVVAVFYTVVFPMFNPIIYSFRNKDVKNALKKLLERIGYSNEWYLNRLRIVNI
Procedure, shortened: as §1

[10] = molecular target: T10, OR5AU1 (Homo sapiens) (UniProt Q8NGC0)
T10 sequence (whole entry): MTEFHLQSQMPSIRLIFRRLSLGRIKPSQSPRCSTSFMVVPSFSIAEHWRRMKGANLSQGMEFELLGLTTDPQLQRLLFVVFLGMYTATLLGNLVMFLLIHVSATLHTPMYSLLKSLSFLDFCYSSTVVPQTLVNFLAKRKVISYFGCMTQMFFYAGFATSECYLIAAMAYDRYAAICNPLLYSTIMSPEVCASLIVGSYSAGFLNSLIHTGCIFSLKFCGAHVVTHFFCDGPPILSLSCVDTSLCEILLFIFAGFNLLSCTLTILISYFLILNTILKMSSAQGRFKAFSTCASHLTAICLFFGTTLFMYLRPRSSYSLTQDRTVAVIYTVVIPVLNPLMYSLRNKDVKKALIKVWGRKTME
Procedure, shortened: as §1

[11] = molecular target: T11, OR5B12 (Homo sapiens) (UniProt Q96R08)
T11 sequence (whole entry): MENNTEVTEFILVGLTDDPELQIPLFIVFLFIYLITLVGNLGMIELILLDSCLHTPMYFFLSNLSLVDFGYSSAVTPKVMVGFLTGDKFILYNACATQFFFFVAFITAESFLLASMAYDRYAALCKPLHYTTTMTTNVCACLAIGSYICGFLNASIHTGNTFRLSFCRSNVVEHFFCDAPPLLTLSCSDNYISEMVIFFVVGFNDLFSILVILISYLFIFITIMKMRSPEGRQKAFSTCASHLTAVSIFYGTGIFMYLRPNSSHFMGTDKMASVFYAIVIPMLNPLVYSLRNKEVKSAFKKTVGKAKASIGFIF
Procedure, shortened: as §1

[12] = molecular target: T12, OR5B17 (Homo sapiens) (UniProt Q8NGF7)
T12 sequence (whole entry): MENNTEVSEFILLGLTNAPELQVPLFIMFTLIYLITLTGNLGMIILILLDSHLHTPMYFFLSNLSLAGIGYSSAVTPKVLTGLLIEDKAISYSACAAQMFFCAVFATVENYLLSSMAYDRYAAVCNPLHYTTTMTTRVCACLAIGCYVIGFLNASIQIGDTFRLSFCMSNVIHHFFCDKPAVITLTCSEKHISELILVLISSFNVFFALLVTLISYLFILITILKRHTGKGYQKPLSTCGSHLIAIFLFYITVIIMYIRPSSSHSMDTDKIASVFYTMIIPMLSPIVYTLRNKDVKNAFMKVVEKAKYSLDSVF
Procedure, shortened: as §1

[13] = molecular target: T13, OR5B2 (Homo sapiens) (UniProt Q96R09)
T13 sequence (whole entry): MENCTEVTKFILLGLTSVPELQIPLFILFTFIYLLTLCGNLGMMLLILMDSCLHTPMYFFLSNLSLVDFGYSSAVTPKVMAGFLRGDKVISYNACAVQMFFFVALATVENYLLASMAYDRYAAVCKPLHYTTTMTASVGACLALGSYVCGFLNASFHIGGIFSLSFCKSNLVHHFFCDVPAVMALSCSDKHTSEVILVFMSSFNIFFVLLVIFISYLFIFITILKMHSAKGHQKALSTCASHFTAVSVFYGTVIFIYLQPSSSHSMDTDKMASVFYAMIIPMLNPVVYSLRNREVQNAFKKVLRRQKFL
Procedure, shortened: as §1

[14] = molecular target: T14, OR5B21 (Homo sapiens) (UniProt A6NL26)
T14 sequence (whole entry): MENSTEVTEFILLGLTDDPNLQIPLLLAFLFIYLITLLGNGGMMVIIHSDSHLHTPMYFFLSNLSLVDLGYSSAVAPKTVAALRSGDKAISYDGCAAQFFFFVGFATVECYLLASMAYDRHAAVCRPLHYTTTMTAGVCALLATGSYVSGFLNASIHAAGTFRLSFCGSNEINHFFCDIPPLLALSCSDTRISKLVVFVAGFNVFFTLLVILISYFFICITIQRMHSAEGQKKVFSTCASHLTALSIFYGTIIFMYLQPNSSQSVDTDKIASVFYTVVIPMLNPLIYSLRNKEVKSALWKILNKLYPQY
Procedure, shortened: as §1

[15] = molecular target: T15, OR5B3 (Homo sapiens) (UniProt Q8NH48)
T15 sequence (whole entry): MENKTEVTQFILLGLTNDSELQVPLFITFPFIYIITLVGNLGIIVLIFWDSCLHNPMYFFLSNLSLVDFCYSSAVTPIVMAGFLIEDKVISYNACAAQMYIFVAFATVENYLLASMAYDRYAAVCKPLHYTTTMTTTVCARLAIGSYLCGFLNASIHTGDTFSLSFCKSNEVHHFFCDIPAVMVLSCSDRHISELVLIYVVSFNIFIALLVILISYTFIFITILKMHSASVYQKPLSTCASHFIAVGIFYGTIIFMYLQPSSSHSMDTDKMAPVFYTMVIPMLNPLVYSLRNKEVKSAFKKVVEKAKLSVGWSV
Procedure, shortened: as §1

[16] = tested on: T16, OR5A1 D183N
T16 sequence (whole entry): T2 sequence (whole entry) with D183N
Procedure, shortened: as §1

[17] = tested on: T17, OR5B2 E6D
T17 sequence (whole entry): T13 sequence (whole entry) with E6D
Procedure, shortened: as §1

[18] = tested on: T18, OR5B3 I198V G247A
T18 sequence (whole entry): T15 sequence (whole entry) with I198V, G247A
Procedure, shortened: as §1

Measured: odorant receptor agonist call

CCC(S)C(C)CO (centres undefined)
not listed: [16] | [17] | [18]
inactive: all other assays above

CC(=O)C=CC1=C(C)CCCC1(C)C
inactive: [4] | [12]

CCCCCC(S)C(C)CO (centres undefined)
not listed: [16] | [17] | [18]
inactive: all other assays above

CCCCCC(=O)C(C)C(C)=O (centres undefined)
not listed: [16] | [17] | [18]
inactive: all other assays above

CC1=NC(C)C(C)S1 (centres undefined)
inactive: all assays above

CCC1OC(C)=C(O)C1=O (centres undefined)
inactive: all assays above

CCC1OC(=O)C(O)=C1C (centres undefined)
inactive: all assays above

CC1=C(O)C(=O)C(C)O1 (centres undefined)
inactive: all assays above

CCCC(S)CCOC(C)=O (centres undefined)
inactive: all assays above

CCCCCC1C(=O)CCC1CC(=O)OC (centres undefined)
inactive: [4] | [12]
